pIC50: −log10 of the molar value.

Test [1] addresses 5-hydroxytryptamine receptor 2A (Homo sapiens, UniProt P28223). Description: Displacement of [3H]ketanserin from human recombinant 5HT2A expressed in CHOK1 cells. It counts as cell-based, CHO-K1. The gist of the method:
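Human recombinant 5-HT2A membranes from CHO-K1 cells were incubated with 1 nM [3H]ketanserin, with mianserin defining nonspecific binding. Incubation was 60 min at 27 °C in 50 mM Tris-HCl pH 7.4 with 4 mM CaCl2 and 0.1% ascorbic acid. Filtered on glass fibre presoaked in 0.5% PEI, washed, and counted. IC50 by nonlinear regression from 7–8 concentrations in duplicate.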

In test [2] the target is T1, 5-hydroxytryptamine receptor 2C (Homo sapiens, UniProt P28335).
T1 sequence (P28335 whole entry): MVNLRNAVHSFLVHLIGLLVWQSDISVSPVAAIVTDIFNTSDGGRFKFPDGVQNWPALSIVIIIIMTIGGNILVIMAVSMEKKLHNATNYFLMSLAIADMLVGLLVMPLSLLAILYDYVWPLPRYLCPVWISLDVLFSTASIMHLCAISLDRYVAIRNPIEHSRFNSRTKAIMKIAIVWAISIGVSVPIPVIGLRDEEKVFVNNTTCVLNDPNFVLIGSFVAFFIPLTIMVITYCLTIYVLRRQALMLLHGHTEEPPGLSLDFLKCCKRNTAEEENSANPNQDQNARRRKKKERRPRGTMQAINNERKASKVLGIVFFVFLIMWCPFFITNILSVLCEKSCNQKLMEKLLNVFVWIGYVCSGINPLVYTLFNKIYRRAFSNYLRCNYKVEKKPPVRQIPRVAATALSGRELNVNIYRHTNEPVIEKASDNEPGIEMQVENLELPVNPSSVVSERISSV
Description: Displacement of [3H]mesulergine from human recombinant 5HT2C expressed in CHOK1 cells. It counts as cell-based, CHO-K1. The gist of the method: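 Frozen CHO-K1 membranes with human recombinant 5-HT2C were incubated with 1.3 nM [3H]mesulergine in 50 mM Tris-HCl pH 7.4 with 0.1% ascorbic acid and 4 mM CaCl2 for 60 min at 27 °C. Nonspecific binding was set with 100 mianserin. Stopped by rapid filtration on glass fibre presoaked in 0.5% PEI.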

Test [3] concerns the target Sodium-dependent serotonin transporter (Homo sapiens, UniProt P31645). The test is described as follows: Displacement of [3H]imipramine from human SERT expressed in HEK293 cells. It counts as cell-based. A digest of the protocol:
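Membranes from 293 cells expressing SERT were incubated with 2 nM [3H]imipramine in 50 mM Tris-HCl pH 7.4 with 120 mM NaCl and 5 mM KCl for 30 min at 27 °C. Filtered through glass fibre presoaked in 0.5% PEI, then washed with ice-cold 50 mM Tris-HCl pH 7.4 containing 0.9% NaCl.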

For test [4], the system named is Mus musculus. Description: Locomotor activity in mouse assessed as distance traveled by animal in horizontal locomotion at 25 mg/kg, po after 60 mins measured for 30 mins by spontaneous locomotor activity. It counts as functional. A digest of the protocol:
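Mice were dosed orally at 25 mg/kg and acclimated to the chamber for 10 min. Horizontal distance travelled (cm) was then recorded over 30 min by automated video tracking. Testing ran between 09:00 and 17:00 h. Mean ± SEM of 6–7 mice.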

Test [5] has as its target Voltage-gated inwardly rectifying potassium channel KCNH2 (Homo sapiens, UniProt Q12809). Description: Inhibition of human recombinant ERG channel expressed in HEK293 cells.

Voltage-gated inwardly rectifying potassium channel KCNH2, sequence (Q12809 whole entry): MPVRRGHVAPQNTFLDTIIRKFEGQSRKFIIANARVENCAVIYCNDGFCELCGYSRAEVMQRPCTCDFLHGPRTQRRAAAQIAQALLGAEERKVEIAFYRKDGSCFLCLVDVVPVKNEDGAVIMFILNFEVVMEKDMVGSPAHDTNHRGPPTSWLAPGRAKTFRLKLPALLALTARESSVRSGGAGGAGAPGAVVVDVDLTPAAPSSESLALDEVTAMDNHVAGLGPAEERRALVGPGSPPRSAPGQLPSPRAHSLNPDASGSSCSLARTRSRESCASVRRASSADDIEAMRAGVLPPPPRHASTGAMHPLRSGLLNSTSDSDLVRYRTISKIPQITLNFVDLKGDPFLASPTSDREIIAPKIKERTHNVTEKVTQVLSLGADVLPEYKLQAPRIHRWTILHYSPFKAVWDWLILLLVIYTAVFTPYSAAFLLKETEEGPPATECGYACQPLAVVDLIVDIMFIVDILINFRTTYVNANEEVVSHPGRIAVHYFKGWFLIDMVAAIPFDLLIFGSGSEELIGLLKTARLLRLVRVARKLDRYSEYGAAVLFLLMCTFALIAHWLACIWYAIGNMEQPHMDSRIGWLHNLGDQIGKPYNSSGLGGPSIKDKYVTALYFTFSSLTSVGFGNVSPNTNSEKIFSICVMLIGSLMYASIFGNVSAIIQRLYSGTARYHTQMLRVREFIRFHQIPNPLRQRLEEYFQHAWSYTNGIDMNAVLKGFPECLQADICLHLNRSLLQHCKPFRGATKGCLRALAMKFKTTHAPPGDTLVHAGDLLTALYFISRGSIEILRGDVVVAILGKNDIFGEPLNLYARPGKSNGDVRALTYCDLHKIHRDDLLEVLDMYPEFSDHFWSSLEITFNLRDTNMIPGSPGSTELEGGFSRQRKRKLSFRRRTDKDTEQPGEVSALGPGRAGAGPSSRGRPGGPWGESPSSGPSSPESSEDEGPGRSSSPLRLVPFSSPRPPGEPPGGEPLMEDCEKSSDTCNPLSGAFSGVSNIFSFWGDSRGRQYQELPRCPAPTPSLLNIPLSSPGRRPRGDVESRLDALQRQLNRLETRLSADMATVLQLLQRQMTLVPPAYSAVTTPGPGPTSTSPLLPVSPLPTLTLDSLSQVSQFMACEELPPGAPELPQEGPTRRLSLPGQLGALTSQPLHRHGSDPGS
5-hydroxytryptamine receptor 2A, sequence (P28223 whole entry): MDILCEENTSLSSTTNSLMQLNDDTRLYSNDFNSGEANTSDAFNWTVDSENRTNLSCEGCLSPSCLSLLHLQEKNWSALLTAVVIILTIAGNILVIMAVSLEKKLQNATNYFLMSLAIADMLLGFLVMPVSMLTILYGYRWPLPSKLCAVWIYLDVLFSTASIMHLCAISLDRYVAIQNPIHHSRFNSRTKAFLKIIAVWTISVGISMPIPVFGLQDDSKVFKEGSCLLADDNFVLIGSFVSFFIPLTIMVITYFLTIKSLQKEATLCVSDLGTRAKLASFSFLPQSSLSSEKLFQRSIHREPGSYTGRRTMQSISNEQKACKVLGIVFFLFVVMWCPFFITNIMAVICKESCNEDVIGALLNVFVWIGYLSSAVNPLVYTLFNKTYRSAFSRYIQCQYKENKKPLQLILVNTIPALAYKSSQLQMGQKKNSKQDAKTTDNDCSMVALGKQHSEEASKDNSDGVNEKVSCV
Sodium-dependent serotonin transporter, sequence (P31645 whole entry): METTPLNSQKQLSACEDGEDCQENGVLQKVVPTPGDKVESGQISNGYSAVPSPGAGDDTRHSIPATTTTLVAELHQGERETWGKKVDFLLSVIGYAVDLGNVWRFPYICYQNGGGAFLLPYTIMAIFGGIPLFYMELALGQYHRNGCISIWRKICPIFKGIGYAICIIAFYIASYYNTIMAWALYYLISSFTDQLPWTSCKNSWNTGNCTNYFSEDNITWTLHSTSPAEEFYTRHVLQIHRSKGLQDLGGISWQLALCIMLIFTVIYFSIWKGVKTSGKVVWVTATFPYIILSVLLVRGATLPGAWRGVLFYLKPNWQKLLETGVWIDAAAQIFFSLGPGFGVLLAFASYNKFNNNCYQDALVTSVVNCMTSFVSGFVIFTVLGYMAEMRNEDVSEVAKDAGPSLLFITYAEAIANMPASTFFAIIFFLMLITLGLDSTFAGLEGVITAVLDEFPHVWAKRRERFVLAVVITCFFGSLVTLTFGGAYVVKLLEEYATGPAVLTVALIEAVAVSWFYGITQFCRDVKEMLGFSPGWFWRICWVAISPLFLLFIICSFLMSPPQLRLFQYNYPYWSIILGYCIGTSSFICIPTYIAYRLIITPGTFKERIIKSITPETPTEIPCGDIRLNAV

For `Cc1c(C(=O)NCCCN2CCN(c3ccncc3)CC2)cc(-c2ccccc2)n1C`, the negative logarithm of the IC50 (pIC50) in test [1] was 5.34; in test [2] it was 5.28; in test [3], under 5.00.

For the compound `CCCn1c(-c2ccccc2)cc(C(=O)NCCCN2CCN(c3cccc(OC)c3)CC2)c1C`, the figures for the pIC50 in test [1], in test [2] and in test [3] were 6.82, 6.34 and 6.49, respectively.

Take `Cc1c(C(=O)NCCN2CCN(c3cccc(Cl)c3Cl)CC2)cc(C(C)(C)C)n1C`: the pIC50 in test [1] is 7.30; in test [2] it was 6.96; in test [3], 7.35.

Regarding `CCn1c(-c2ccc(Cl)cc2)cc(C(=O)NCCCN2CCN(c3cccc(Cl)c3Cl)CC2)c1C`, the negative logarithm of the IC50 (pIC50) in test [1] is 6.82; in test [2], 7.66; in test [3] it was 6.20.

Take `Cc1c(Cl)cccc1N1CCN(CCNC(=O)c2cc(-c3ccccc3)n(C)c2C)CC1`: the Activity in test [4] came to 7100 cm. The pIC50 in test [2] is 6.63; in test [3], 7.19.

`CCCn1c(-c2ccccc2)cc(C(=O)NCCCN2CCN(c3cccc4cccnc34)CC2)c1C`: the figures for the pIC50 in test [1], in test [2] and in test [3] were 6.68, 6.38 and 7.09, respectively.

With `CCCn1c(-c2ccccc2)cc(C(=O)NCCCN2CCN(c3cccc(C(F)(F)F)c3)CC2)c1C`, the pIC50 in test [1] is 6.39; in test [2], 6.21; in test [3] it was 6.42.

Regarding `Cc1c(C(=O)NCCN2CCN(c3cccc(Cl)c3Cl)CC2)c(C)n(C)c1-c1ccccc1`, the pIC50 is 7.48 in test [1], 7.80 in test [2] and 7.11 in test [3].

Regarding `CCCn1c(-c2ccccc2)cc(C(=O)NCCCN2CCN(c3cc(F)ccc3F)CC2)c1C`, the negative logarithm of the IC50 (pIC50) is 6.87 in test [1], 6.00 in test [2] and 6.07 in test [3].

Consider `Cc1c(C(=O)NCCCN2CCN(c3ccccc3Br)CC2)cc(-c2ccccc2)n1C`, for which the pIC50 in test [1] is 6.66; in test [2] it was 6.20; in test [3] it was 6.65.

As for `Cc1c(C(=O)NCCCN2CCN(c3cccc(Cl)c3Cl)CC2)cc(-c2cccnc2)n1C`, the pIC50 in test [1] is 6.68; in test [2] it was 7.04; in test [3], 8.15; in test [5], 5.17.

As to `Cc1cccc(N2CCN(CCCNC(=O)c3cc(C(C)(C)C)n(C)c3C)CC2)c1C`, the pIC50 in test [1] was 6.41; in test [2] it was 5.94; in test [3], 6.60.

Regarding `CCCn1c(-c2ccccc2)cc(C(=O)N(C)CCCN2CCN(c3cccc(C)c3C)CC2)c1C`, the negative logarithm of the IC50 (pIC50) in test [1] was 7.77; in test [2] it was 7.92; in test [3], 6.79; in test [5], 6.15.

Regarding `Cc1ccc2cccc(N3CCN(CCCNC(=O)c4cc(-c5ccccc5)n(C)c4C)CC3)c2n1`, the results for the pIC50 in test [1], in test [2] and in test [3] were 6.08, 6.19 and 6.52, respectively.

For the compound `Cc1c(C(=O)NCCCN2CCN(c3cccc4cccnc34)CC2)cc(-c2ccccc2)n1C`, the figures for the pIC50 in test [1], in test [2] and in test [3] were 6.45, 6.63 and 7.66, respectively.

In the case of `CCCn1c(-c2ccccc2)cc(C(=O)NCCCN2CCN(c3cccc(Br)c3)CC2)c1C`, the pIC50 in test [1] is 6.66; in test [2] it was 6.20; in test [3], 6.65.

Take `CCCn1c(-c2ccccn2)cc(C(=O)NCCCN2CCN(c3cccc(Cl)c3Cl)CC2)c1C`: the negative logarithm of the IC50 (pIC50) in test [5] is 6.00.

`Cc1[nH]c(-c2ccccn2)cc1C(=O)NCCCN1CCN(c2cccc(Cl)c2Cl)CC1`: in test [2], the pIC50 is 6.66.

In the case of `Cc1c(Cl)cccc1N1CCN(CCNC(=O)c2cc(C(C)(C)C)n(C)c2C)CC1`, in test [4], the Activity was found to be 6217 cm. Further, the pIC50 was 7.27 in test [1], 6.68 in test [2] and 6.50 in test [3].

Take `CCCn1c(-c2ccccc2)cc(C(=O)N(C)CCCN2CCN(c3cccc(Cl)c3Cl)CC2)c1C`: the negative-log IC50 (pIC50) in test [2] was 7.68.

`CCCn1c(-c2ccccc2)cc(C(=O)NCCCN2CCN(c3ccc(Cl)c(Cl)c3)CC2)c1C`: the figures for the negative logarithm of the IC50 (pIC50) in test [1], in test [2] and in test [3] were 7.27, 6.49 and 6.55, respectively.

With `Cc1c(C(=O)N(C)CCCN2CCN(c3cccc(Cl)c3Cl)CC2)cc(-c2ccccc2)n1C`, the values for the pIC50 in test [2] and in test [5] were 7.46 and 6.30, respectively.

`Cc1[nH]c(-c2ccccc2)cc1C(=O)NCCCN1CCN(c2cccc(Cl)c2Cl)CC1`: the pIC50 in test [5] was 7.00.

On to `Cc1cccc(N2CCN(CCNC(=O)c3cc(C(C)(C)C)n(C)c3C)CC2)c1C`, for which the pIC50 was 7.44 in test [1], 5.65 in test [2], 6.04 in test [3] and 4.93 in test [5].

With `CCCn1c(-c2ccccc2)cc(C(=O)NCCCN2CCN(c3cccc(Cl)c3Cl)CC2)c1C`, in test [5], the pIC50 was 6.27.

The values above are taken from ChEMBL document CHEMBL1212860, “Further optimization of novel pyrrole 3-carboxamides for targeting serotonin 5-HT(2A), 5-HT(2C), and the serotonin transporter as a potential antidepressant” (Bioorg Med Chem, 2010).
